# Source: PubChem BioAssay (several laboratories)
# Rows were chosen to be rich in hits. Some 2.9% of all compounds tested hit in one or more screens of this group.
# proKLK7 act: activators of human kallikrein-7 zymogen; P49862; purified proKLK7, EDANS-DABCYL substrate fluorescence; 100% is mature enzyme control, 0% vehicle; activation, % at 7 µM; hit rate 0.9% among 370,000; AID 652039;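 active = activation above the mean of all tested compounds plus 3 SD, computed per campaign excluding outliers beyond control limits, cut at about 13% in these data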
# Target sequence (P49862 whole entry, looked up): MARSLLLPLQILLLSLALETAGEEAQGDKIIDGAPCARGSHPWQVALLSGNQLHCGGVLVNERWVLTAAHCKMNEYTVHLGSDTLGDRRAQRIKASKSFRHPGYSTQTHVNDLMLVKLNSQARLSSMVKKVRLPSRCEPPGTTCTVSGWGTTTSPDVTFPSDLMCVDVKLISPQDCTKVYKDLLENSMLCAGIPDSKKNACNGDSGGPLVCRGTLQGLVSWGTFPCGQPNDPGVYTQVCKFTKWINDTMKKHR
# CRFR2-BP ag: agonists of human CRF-binding protein/CRF-R2 receptor complex; HEK293 CRF-R2/CRF-BP, calcium dye fluorescence (FLIPR); percent of saturating CRF peptide response; activation, % at 13.2 µM; hit rate 0.46% among 350,000;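 active = activation of at least 50%, plus an integration ratio under a set limit after plate pattern correction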;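 note: plate controls were neutral control wells without compound for no effect and CRF at EC100 for full effect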
# NRP1-CendR mod: NRP-1/CendR interaction modulation; inhibition, % at 25 µM; FAM-RPARPAR peptide binding to NRP-1, fluorescence polarization; O14786; hit rate 0.85% among 360,000;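 active = inhibition or corrected inhibition above about 18%, plus a signal ratio from 0.5 to 1.5, limit read from the data, passing the limit was not always enough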
# CRFR2-BP antag: CRF-BP/CRF-R2 complex antagonism; HEK293 CRF-R2/CRF-BP, CRF-induced calcium fluorescence; inhibition, % at 11.8 µM; hit rate 0.59% among 350,000;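 active = inhibition of the ligand-induced calcium signal above about 50% at the single tested concentration, limit read from the data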
# DDE Tn7 FP inh: DD(E)-Tn7 binding inhibition, primary FP screen; inhibition, % at 8.3 µM; AID 720508; FP displacement of FITC-Tn7 peptide from fibrin DD(E); 0% = median of compound wells per plate; P02675; hit rate 0.13% among 370,000;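 active = inhibition above the mean of compounds falling within the control limits plus 3 SD of them, cut at about 14% in these data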;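 note: 0% = plate median of compound wells and 100% = 10 µM Aha-Tn7 peptide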
#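 Test system: human clot-derived fibrin DD(E) complex / Quantity: 2 µM final DD(E) protein / Incubation: 10 min plus 3 h, room temperature / Measured by: fluorescence polarization / Benchmarks: high control of 10 µM Aha-Tn7 peptide / Replicates: singlicate testing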
# DDE Tn6 FP inh: disrupts Tn6 cyclic peptide binding to fibrin D-Dimer-E complex; P02675; Fibrin DD(E) TRITC-Tn6 fluorescence polarization displacement; inhibition, % at 8.3 µM; hit rate 0.21% among 370,000; AID 720509;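 active = inhibition above a per-campaign cutoff: mean of compounds within control limits plus 3 SD, cut at about 15% in these data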;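 note: 0% = median of all compound wells on the plate and 100% = blocking peptide control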
# proKLK7 act conf: proKLK7 activation, confirmation. shares compounds with proKLK7 act. purified proKLK7, EDANS-DABCYL substrate fluorescence; scaled: vehicle 0, mature enzyme 100. activation, % at 7 µM. hit rate 68% among 3,200. AID 686949;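 active = activation, as change over the incubation, above the mean of all tested compounds plus 3 SD, cut at about 13% in these data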
# EDANS-DABCYL int: counter-screen for kallikrein-7 activators: EDANS-DABCYL optical interference; shares compounds with proKLK7 act; EDANS-DABCYL substrate fluorescence interference, no enzyme, 4 h; solvent 0%, active enzyme control 100%; activation, % at 7 µM; hit rate 80% among 3,200; AID 686952;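 active = activation above the all-compound mean plus 3 SD, ignoring values outside control-based bounds, cut at about 4.8% in these data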;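 note: value is the 4 h activation minus the activation read at time zero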
# EDANS interf: optically interferes with EDANS-DABCYL fluorescence, kallikrein-7 activator counter-screen; EDANS-DABCYL peptide fluorescence interference, no enzyme; hit rate 20% among 250; EC50, µM; shares compounds with proKLK7 act;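 active = compounds that raise the fluorescence signal in this interference counterscreen, with EC50 at or below 10 µM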;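 note: intact quenched peptide substrate alone read at 355 nm excitation and 520 nm emission; signal is fluorescence gain from T0 to T4 after four hours at room temperature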
# Starred values were filed as active, the others as inactive; i = inactive; x = no result shown.
SMILES,proKLK7 act,CRFR2-BP ag,NRP1-CendR mod,CRFR2-BP antag,DDE Tn7 FP inh,DDE Tn6 FP inh,proKLK7 act conf,EDANS-DABCYL int,others
O=C(Nc1ccc(-c2nc3ccccc3[nH]2)cc1)c1cccc(N2C(=O)CCC2=O)c1,127*,-1,-2,6,-8,-5,167*,171*,
Cc1cc(Nc2ccccc2)c2c([N+](=O)[O-])ccc(C)c2n1,0,3,2,14,5,1,x,x,
Cc1cccc(-n2c3nc(=O)[nH]c(=O)c-3cc3cc([N+](=O)[O-])ccc32)c1,1,2,-60,-56,6,0,x,x,
C=C(C)COc1ccc(-c2[nH]ncc2-c2ccc(OC)cc2)c(O)c1,0,1,6,25,-1,-10,x,x,
CCCCN(CC)CCNC(=O)c1cc2c(=O)n(CC)c3ccccc3c2s1,14*,1,10,0,3,6,-1,-3,
C[C@@H]1CN([C@H](C)CO)C(=O)c2cc(NC(=O)Nc3ccccc3)ccc2O[C@@H](C)CCCCO[C@H]1CN(C)S(=O)(=O)c1ccc(F)cc1,x,x,x,x,-1,-4,x,x,
Cc1ccc(NC(=O)OCCCN2C(=O)CCC23CCC(C)CC3)cc1 (stereo not drawn),0,x,x,x,9,-5,x,x,
Nc1nc(Cl)cc(N2CCOCC2)n1,0,0,-11,-13,-3,2,x,x,
Cc1nnc(SCc2nnc(-c3ccccc3Br)o2)n1-c1ccccc1,0,1,0,0,2,4,x,x,
C#CCOc1ccc(C2C3=C(CC(C)(C)CC3=O)N(CC(=O)O)C3=C2C(=O)CC(C)(C)C3)cc1OC,0,-2,3,0,0,-2,x,x,
CCn1ncc(-c2ccnc3cc(C(=O)O)nn23)c1C,13*,0,2,5,5,1,39*,44*,
CCNc1nc(C)c(CN(C(C)=O)c2ccccc2)nc1C#N,33*,-1,18,13,5,-4,28*,24*,EDANS interf=>69
O=S(=O)(Nc1ccc(-c2nc3cccnc3s2)cc1)c1ccccc1F,99*,1,2,-14,-7,-7,66*,73*,
CCN1Cc2nnn(Cc3ccccc3)c2-c2cc(F)ccc2S1(=O)=O,0,x,x,x,-6,-2,x,x,
C[C@@H]1CNC(=O)c2c(C(=O)N3CCN(c4ccccc4)CC3)ncn21,0,x,x,x,-5,-2,x,x,
CS(=O)(=O)NN1C(=O)c2ccccc2NC12CCCC2,72*,-4,-2,15,-10,-4,38*,51*,
CCOC(=O)[C@]12CCCCC/C=C\1N(Cc1ccc(OC)cc1)C(=O)[C@H]2CC(=O)NCc1cccc(C(F)(F)F)c1,1,x,x,x,0,3,x,x,
CNS(=O)(=O)c1cccc(C(=O)NCC2(N3CCOCC3)CCCCC2)c1,0,-2,4,-4,-1,-8,x,x,
COC(=O)c1ccc(C(=O)Nc2ccc3nc(-c4cccnc4)[nH]c3c2)cc1,20*,-7,-5,28,2,2,-14,-13,
Cc1ccc2cc3cc(C(=O)NCCN4CCOCC4)oc3nc2c1,13*,-3,11,15,-7,9,14*,13*,
CCOC(=O)CC[C@H]1CC[C@]2(CCCN(C(=O)c3ccccc3)C2)O1,0,x,x,x,1,6,x,x,
COc1ccccc1C1C=C(c2ccccc2)Nc2nnnn21 (stereo not drawn),21*,21,8,-12,-11,-1,16*,14*,EDANS interf=i
COc1ccccc1N=c1oc2cc(O)ccc2cc1C(=O)NCC1CCCO1 (stereo not drawn),74*,0,-18,6,-7,-1,21*,22*,
c1cnc2nc(CSc3ncn[nH]3)cn2c1,48*,2,4,-3,-1,-3,8,11*,
O=C(O)CCCC(=O)N1CCN(c2nc(-c3ccccc3)c3ccccc3n2)CC1,16*,-1,-9,3,-1,-3,9,8.0*,
SMILES,proKLK7 act,CRFR2-BP ag,NRP1-CendR mod,CRFR2-BP antag,DDE Tn7 FP inh,DDE Tn6 FP inh,proKLK7 act conf,EDANS-DABCYL int,others
Cc1ccc2nc(N3CCN(C(=O)CCC(=O)O)CC3)nc(-c3ccccc3)c2c1,27*,0,-1,-5,-10,-3,-40,-57,
O=C(N/N=C/c1ccc(OC(F)F)cc1OC(F)F)c1ccc(Br)cc1,0,0,7,5,-4,4,x,x,
O=C(Nc1ccc2ccccc2c1)NC1CCCCN(Cc2cccc(Cl)c2)C1=O (stereo not drawn),0,x,x,x,-3,-5,x,x,
CCOC(=O)N1CCN(C(=O)C[C@H]2C[C@@]3(C(=O)OC)C(=C[C@H](C(C)(C)C)O[C@@H]3C)N(Cc3ccco3)C2=O)CC1,0,x,x,x,5,4,x,x,
C[C@H](O)[C@@H]1C(=O)N2CCc3c([nH]c4ccccc34)[C@@H]2C[C@@H]1N(C)C(=O)c1cc(Cl)cc(Cl)c1,47*,x,-8,x,1,2,15*,12*,EDANS interf=>23
Cc1ccc(C(=O)N(C)[C@H]2C[C@H]3c4[nH]c5c(-c6cccc(C)c6)cccc5c4CCN3C[C@H]2[C@H](C)O)cc1,0,x,x,x,1,-5,x,x,
COc1ccc(-c2cc(NC=O)c3ncc(-c4cccc(OC)c4)n3c2)cc1,0,x,-40,x,4,-10,x,x,
CC(=O)c1ccc(-c2ccc(C(=O)N(C)Cc3nc4ccccc4c(=O)[nH]3)o2)cc1,26*,-2,-6,0,-5,6,-2,-12,
Cc1c(CC(=O)NCC(=O)N[C@H](Cc2ccccc2)C(=O)O)c(=O)oc2cc(O)ccc12,72*,2,-10,-6,0,3,64*,73*,
Cn1c2nc(=O)[nH]c(=O)c-2cc2ccccc21,70*,-3,12,-3,-4,4,67*,65*,
COC(=O)c1ccc(OCC(O)CN2CCc3cc(OC)c(OC)cc3C2c2ccccc2)cc1 (stereo not drawn),67*,1,8,24,-8,-2,4,0,
c1ccc(OCCOCCOc2ccccc2)cc1,0,-3,13,8,-5,-6,x,x,
